Test [1] deals with Vero E6 viability, CellTiter-Glo luminescence, 72 h. The test is described as follows: viability loss in Vero E6 cells – cell-based, set 2, cytotoxicity control for PfM17LAP inhibitor project, dose response (AID 602227). The procedure, abridged: (§1)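 Test system: Vero E6 cells (African green monkey kidney), viability assay / Buffer or medium: E-MEM plus 10% FBS / Dosing: compound dose-response, 10 concentrations in 2-fold serial dilution / Schedule: 72 h compound exposure at 37 °C, 5% CO2 / Detection: CellTiter-Glo luminescence / Read-out basis: background-subtracted % viability vs DMSO wells, CC50 by 4-parameter fit bounded 0–100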

Assay in test [2]: as above
The settings on record: Vero E6 viability, CellTiter-Glo luminescence, 72 h; at 50 µM (top of the series). A digest of the protocol:
as §1
(In general: ATP-based viability assays read luminescence as a measure of living cells.)

Each structure is given as a SMILES string. Calls of active or inactive are those of the source.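 The calls were made as follows: active = viability below 80% at one or more tested concentrations, flagged as toxic; inconclusive = replicate runs disagree on whether the viability criterion is met; inactive = viability at or above 80% at every dose.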

Consider 17 compounds from PubChem BioAssay AID602227 (Southern Research Specialized Biocontainment Screening …, 2012).

The term CC50 denotes the concentration giving 50% cytotoxicity. For the compound `CCCCOc1ccc(CC(=O)N(C)O)cc1`, in test [1], the CC50 is 27.2 µM.

For `CCCCCCCCCC(=O)NO`, in test [1], the CC50 is 25.2 µM.

One may read the viability as a read-out of living cells in per cent, often relative to untreated cells. `CCCCOc1ccc(CNc2c(N(C)O)c(=O)c2=O)cc1`: the viability in test [2] is 90% (inactive).

As to `O=C(Cc1ccc(Oc2ccccc2)cc1)NO`, the CC50 in test [1] is 32.4 µM.

As to `Cc1ccc(CC(=O)NO)cc1`, the viability in test [2] was 102% (inactive).

Take `COc1ccc(CC(=O)NO)cc1`: in test [2], the viability is 95.7% (inactive).

For the compound `CCCCOc1ccc(CNc2c(N(O)Cc3ccccc3)c(=O)c2=O)cc1`, in test [2], the viability was 92.8% (inactive).

For the compound `CCCCOc1ccc(CC(=O)O)cc1`, the viability in test [2] was 88.7% (inactive).

In the case of `CCCCc1ccc(CC(=O)NO)cc1`, the CC50 in test [1] is 34.7 µM.

As for `CC(C)(C(=O)NO)c1ccccc1`, the viability in test [2] is 102% (inactive).

For the compound `COC(=O)Cc1ccc(OCC(C)C)cc1`, the viability in test [2] was 101% (inactive).

Take `COC(=O)Cc1ccc(OCCN(C)C)cc1`: the viability in test [2] was 94.5% (inactive).

In the case of `CCCOc1ccc(CC(=O)OC)cc1`, the viability in test [2] is 94.9% (inactive).

Consider `CCOc1ccc(CC(=O)NO)cc1`, for which, in test [2], the viability was 98.9% (inactive).

Turning to `CCCCOc1ccc(CCC(=O)NO)cc1`, in test [1], the CC50 is 29.1 µM.

As for `CN(O)C(=O)Cc1ccc(OCc2ccccc2)cc1`, in test [1], the CC50 is 24.8 µM.

`CCC(C)Oc1ccc(CC(=O)OC)cc1` (configuration not stated): the viability in test [2] was 102% (inactive).
